Where a name gives a salt, the structure may show the parent alone.

The logD is lipophilicity at a set pH, counting ionised and neutral species. Read a high logD as higher lipophilicity.

Series [1] deals with Canis familiaris. In words: Compound was tested for its ability to block isoproterenol-induced vasodilation in anesthetized dogs. The following applies: Canis lupus familiaris, read-out: pA2 app (converted).
Series [2] relates to Canis familiaris. In words: Compound was tested for its ability to block isoproterenol-induced contractile force in anesthetized dogs. The settings on record: Canis lupus familiaris, read-out: pA2 app (converted).
The species named for series [3] is Canis familiaris. In words: Vasodilator potency relative to propranolol. The format is functional, Canis lupus familiaris. The essentials: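 Anesthetized mongrel dogs with a vascularly isolated, pump-perfused hindlimb at constant blood flow; the read-out is the fall in perfusion pressure. Bolus intraarterial injections in isotonic saline into the perfusion system, lowest doses first, compound order randomized at each level; four dogs. Dose to lower pressure 55 mmHg determined.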

The test system of series [4] is Canis familiaris. In words: Compound was tested for its ability to block isoproterenol-induced increases in heart rate(HR) in anesthetized dogs. The following applies: Canis lupus familiaris, read-out: pA2 app (converted).
Series [5] in a line: Partition coefficient (logD7.4). The format is physicochemical. The settings on record: octanol/water, pH 7.4. The method in brief:
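Distribution between 1-octanol and 0.16 M pH 7.4 phosphate buffer (mutually presaturated). Compound at 10^-4 M in buffer was shaken 15 min with an equal volume of octanol, then centrifuged 10 min. Run in triplicate.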

In series [6] the test system is Canis familiaris. In words: Concentration required to decrease hindlimb perfusion pressure(55 mmHg) in anesthetized dogs after intra arterial administration. It counts as functional, Canis lupus familiaris, Artery. The method in brief:
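Anesthetized mongrel dogs, vascularly isolated pump-perfused hindlimb held at constant blood flow. Vascular resistance was read as change in perfusion pressure. Bolus intraarterial injections into the perfusion circuit, drugs in isotonic saline, rising doses with compound order randomized at each level. Dose to lower perfusion pressure by 55 mmHg was taken. Four dogs, mean ± SE.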

Series [7] can be described thus: Beta adrenergic receptor antagonist potency relative to propranolol. It counts as functional. The method in brief:
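Pentobarbital-anesthetized mongrel dogs. Isoproterenol dose-response curves (heart rate, contractile force, femoral artery flow) repeated after cumulative doses of 10, 100 and 1000 µg/kg of racemic hydrochloride in isotonic saline. Apparent pA2 taken from the curve shifts. […] One compound per dog, four dogs each.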

As for `CC(C)NCC(O)COc1c(O)ccc2ccccc12` (stereo not given), the Kb with Canis familiaris [1] is 468 nM; in the series on Canis familiaris [2] it was 646 nM; in the series with Canis familiaris [4] it was 1350 nM. The Relative potency amounted to 1.07 in the series listed under Canis familiaris [3] and 0.03 in series [7]. The molecule further registered a pH-dependent lipophilicity (logD) in series [5] of 1.66. The same molecule yielded a Dose with Canis familiaris [6] of 0.52 mg.

With `CC(C)NCC(O)COc1cccc2c(O)cccc12` (stereo not given), the Kb with Canis familiaris [1] was 20.9 nM; in the series with Canis familiaris [2], 32.4 nM; with Canis familiaris [4] it was 75.9 nM. Further, the results for the Relative potency (in the series listed under Canis familiaris [3]; in series [7]) were 0.28 and 0.56, respectively. Also, the logD in series [5] was 0.56. Moreover, the Dose in the series with Canis familiaris [6] came out at 1.95 mg.

The molecule `CC(C)NCC(O)COc1cccc2ccccc12` (stereo not given) [PROPRANOLOL] gave a Dose with Canis familiaris [6] of 0.55 mg.

As to `CC(C)NCC(O)COc1ccc(O)c2ccccc12` (stereo not given) [4-HYDROXYPROPRANOLOL SULFATE], the Kb is 31.6 nM with Canis familiaris [1], 28.8 nM with Canis familiaris [2] and 45.7 nM with Canis familiaris [4]. In addition, the values for the Relative potency (in the series listed under Canis familiaris [3]; in series [7]) were 0.13 and 0.77, respectively. Further, in series [5], the pH-dependent lipophilicity (logD) came out at 0.53. Also, the Dose in the series on Canis familiaris [6] was determined as 4.35 mg.

As for `CC(C)NCC(O)COc1cccc2cccc(O)c12` (stereo not given), the Kb in the series on Canis familiaris [1] is 55 nM; with Canis familiaris [2], 155 nM; in the series on Canis familiaris [4], 229 nM. Further, the results for the Relative potency (in the series filed under Canis familiaris [3]; in series [7]) were 0.94 and 0.17, respectively. Also, the logD in series [5] was 1.4. In the series on Canis familiaris [6], the Dose was determined as 0.58 mg.

Regarding `CC(C)NCC(O)COc1cc(O)cc2ccccc12` (stereo not given), the Kb with Canis familiaris [1] is 58.9 nM; with Canis familiaris [2], 107 nM; in the series with Canis familiaris [4] it was 288 nM. The figures for the Relative potency (in the series listed under Canis familiaris [3]; in series [7]) were 0.06 and 0.16, respectively. Besides, the log distribution coefficient (logD) in series [5] came to 0.57. This molecule also had a Dose with Canis familiaris [6] of 10 mg.

Regarding `CC(C)NCC(O)COc1cccc2cc(O)ccc12` (stereo not given), the results for the Kb in the series on Canis familiaris [1], with Canis familiaris [2] and with Canis familiaris [4] were 4.47 nM, 4.37 nM and 9.77 nM, respectively. Also, the Relative potency came to 0.22 in the series listed under Canis familiaris [3] and 3.82 in series [7]. Further, the logD in series [5] came out at 0.46. In the series with Canis familiaris [6], this molecule gave a Dose of 2.45 mg.

As to `CC(C)NCC(O)COc1cccc2ccc(O)cc12` (stereo not given), the Kb in the series with Canis familiaris [1] was 26.3 nM; in the series with Canis familiaris [2], 17.4 nM; in the series with Canis familiaris [4], 56.2 nM. Besides, the Relative potency in the series filed under Canis familiaris [3] is 0.2; in series [7], 0.95. The molecule also gave a logD in series [5] of 0.62. For the same molecule, the Dose in the series with Canis familiaris [6] is given as 2.8 mg.
